This passage reports IC50, Activity and IC90 results from ChEMBL document CHEMBL1157338, “5-alkylresorcinols from Merulius incarnatus” (J Nat Prod, 2006).

What is called IC50 is the concentration that gives 50% inhibition. Usually IC90 stands for the point of the concentration-response curve where the effect stands at 90%.

Values after ≈ are worked out from the molar mass of the structure shown. Active and inactive are the calls of the source. The calls are words filed in the database; no cut-off is given here.

In series [1] the test system is Mycobacterium intracellulare. The series is described as follows: Antimicrobial activity against Mycobacterium intracellular ATCC 23068 by alamar blue method. In kind it is functional, organism-based. The essentials:
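Modified Alamar Blue procedure, highest concentration 20 µg/mL. IC50 taken from dose-response curves, with amphotericin B as positive control.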
(Resazurin is reduced to fluorescent resorufin, in cell work by metabolically active cells.)

Series [2] has as its system Staphylococcus aureus. Briefly: Antimicrobial activity against methicillin-resistant Staphylococcus aureus ATCC 43300 by antimicrobial susceptibility test. The series is classed as functional, organism-based.
Series [3] deals with Nakaseomyces glabratus. Briefly: Antimicrobial activity against Candida glabrata ATCC 90030 by broth dilution method. In kind it is functional, organism-based. (In broth dilution the organism is exposed to a series of concentrations in liquid medium.)
The subject of series [4] is Candida albicans. The series is described as follows: Antimicrobial activity against Candida albicans ATCC 90028 by broth dilution method. The series is classed as functional, organism-based.
Series [5] has as its system Aspergillus fumigatus. The series is described as follows: Antimicrobial activity against Aspergillus fumigatus ATCC 90906 by broth dilution method. In kind it is functional, organism-based.
Series [6] deals with Pichia kudriavzevii. Briefly: Antimicrobial activity against Candida krusei ATCC 6258 by broth dilution method. In kind it is functional, organism-based.
Series [7] relates to Vero. The series is described as follows: Cytotoxicity against african green monkey Vero cells at 25 ug/ml. The series is classed as cell-based. The conditions noted are these: chlorocebus sabaeus.
Series [8] has as its system Leishmania major. The series is described as follows: Antileishmanial activity against Leishmania major MRHO/IR/75/ER promastigotes after 72 hrs by alamar blue assay. In kind it is functional, organism-based. The essentials:
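Alamar Blue read-out against promastigotes, with pentamidine and amphotericin B as reference standards.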

For series [9], the system named is Cryptococcus neoformans. The series is described as follows: Antimicrobial activity against Cryptococcus neoformans ATCC 90113 by broth dilution method. The series is classed as functional, organism-based.

With `CCCCCCCC/C=C\CCCCCCCc1cc(O)cc(O)c1`, the IC50 in series [1] is 10 µg/mL (≈ 28.9 µM); in series [2], 8 µg/mL (≈ 23.1 µM).

As for `CCCCCCCCCCCCCCCCCc1cc(O)cc(O)c1`, the result in [3], in series [4], in series [5] and in series [6] was inactive.

Turning to `CCCCCCCCCCCCCCCc1cc(O)cc(O)c1`, the outcome in [3], in series [4], in series [5] and in series [6] was inactive.

Compound `C=CCCC/C=C\C=C\CCCCCCCCc1cc(O)cc(O)c1` had an IC50 in series [2] of 15 µg/mL (≈ 43.8 µM).

Turning to `C=CCCC/C=C\C/C=C\CCCCCCCc1cc(O)cc(O)c1`, the Activity entry in [7] is reported as “Non-toxic”. In [8], this compound had an IC50 of 3.6 µg/mL (≈ 10.5 µM) and an IC90 of 7 µg/mL (≈ 20.4 µM). Also, 2.5 µg/mL (≈ 7.3 µM) corresponded to half-maximal inhibition in series [2] (IC50).

For `N=C(N)c1ccc(OCCCCCOc2ccc(C(=N)N)cc2)cc1` [PENTAMIDINE], in series [8], it took 0.6 µg/mL (≈ 1.76 µM) to reach half-maximal inhibition (IC50) and the 90% effect level (IC90) was put at 1.9 µg/mL (≈ 5.58 µM).

`CCCCC/C=C\C/C=C\CCCCCCCc1cc(O)cc(O)c1`: half-maximal inhibition in [2] (IC50) was put at 6.5 µg/mL (≈ 18.9 µM).

For `C[C@@H]1[C@H](O)[C@@H](C)/C=C/C=C/C=C/C=C/C=C/C=C/C=C/[C@H](O[C@@H]2O[C@H](C)[C@@H](O)[C@H](N)[C@@H]2O)C[C@@H]2O[C@](O)(C[C@@H](O)C[C@@H](O)[C@H](O)CC[C@@H](O)C[C@@H](O)CC(=O)O[C@H]1C)C[C@H](O)[C@H]2C(=O)O` [AMPHOTERICIN B], in [9], the concentration for half-maximal inhibition (IC50) worked out at 0.75 µg/mL (≈ 0.812 µM).

Compound `O=C(O)c1cn(C2CC2)c2cc(N3CCNCC3)c(F)cc2c1=O` [CIPROFLOXACIN] yielded an IC50 in series [1] of 0.4 µg/mL (≈ 1.21 µM).
